Experimental data as given in ChEMBL document CHEMBL1123966, “Ring-substituted [1,2-bis(4-hydroxyphenyl)ethylenediamine]dichloroplatinum (II) complexes: compounds with a selective effect on the hormone-dependent mammary carcinoma” (1988).
Values joined by “and” are separate entries in the source; they are usually repeats but may differ in a detail not shown here. Identical values can stand only once.

How the values were obtained:
[1] = Cell growth inhibition MXT-ER- breast cancer cells at a dose of 11.3 mg/kg; type: functional, organism-based; parameters: dose 11.3 mg/kg; conditions: Mus musculus, Cancer cell lines
How it was run: (§1)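 Hormone-independent MXT mammary carcinoma (ER−) in mice. Equimolar doses (2 × 10⁻⁵ M/kg) were given sc three times a week (Mon, Wed, Fri) in polyethylene glycol 400/H₂O (1:1), or in olive oil for some agents. Median tumor area was measured at the end of a 2-week therapy and expressed as T/C %.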

MDA-MB-231 [2] = experiment: Cell growth inhibition in hormone independent MDA-MB-231 breast cancer cells; type: functional, cell-based; conditions: Homo sapiens
MCF7S [3] = experiment: Incorporation of [3H]- thymidine in hormone dependent MCF-7 breast cancer cells; type: functional, cell-based; conditions: Homo sapiens
Mus musculus [4] = experiment: Uterotrophic effect in BDF1 mouse at a dose of 11.3 mg/kg; type: functional, organism-based; parameters: dose 11.3 mg/kg; conditions: Uterus
How it was run: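 Uterus of BDF1 mice in the MXT ER+ study. Equimolar dosing at 2 × 10⁻⁵ M/kg, sc in PEG 400/H₂O 1:1 three times a week (Mon/Wed/Fri). Uterine response = [uterus dry weight (mg)/body weight (g)] × 100, determined after 6 weeks of therapy; U test.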

MDA-MB-231 [5] = experiment: Incorporation of [3H]- thymidine in hormone independent MDA-MB-231 breast cancer cells; type: functional, cell-based; conditions: Homo sapiens
MDA-MB-231 [6] = experiment: Incorporation of [3H]- thymidine into hormone independent MDA-MB-231 breast cancer cells; type: functional, cell-based; conditions: Homo sapiens
[7] = Cell growth inhibition MXT-ER+ breast cancer cells at a dose of 11.3 mg/kg; type: functional, organism-based; parameters: dose 11.3 mg/kg; conditions: Mus musculus, Cancer cell lines
How it was run: (§2)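 Hormone-dependent MXT mammary carcinoma (ER+) model. Equimolar doses (2 × 10⁻⁵ M/kg) were given sc three times weekly (Mon, Wed, Fri) as a solution or suspension in polyethylene glycol 400/H₂O (1:1); some agents were given in olive oil. Median tumor weight was taken at the end of 6 weeks of therapy and given as T/C %. Significance was tested by the Wilcoxon-Mann-Whitney U test.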

Mus musculus [8] = organism: Mus musculus; experiment: (§3) Uterotrophic effect in BDF1 mouse measured as([weight of uterus (mg)/body weight (g)] *100); type: functional
How it was run: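 Female BDF1 mice carrying MXT ER+ mammary carcinoma were dosed in olive oil, sc, three times a week, for 6 weeks. At the end of therapy, uterotropic effect = [uterus dry weight (mg)/body weight (g)] × 100, given as mean ± SD and as T/C % versus control. Significance was by the U test.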

Mus musculus [9] = experiment: Median tumor weight of MXT (mammary carcinoma) ER+ determined at the end of 6 week therapy at a dose of 11.3 mg/kg; type: functional, organism-based; parameters: dose 11.3 mg/kg; how it was run: as §2
MCF7S [10] = experiment: Cell growth inhibition in hormone dependent MCF 7 breast cancer cells; type: functional, cell-based; conditions: Homo sapiens
Mus musculus [11] = organism: Mus musculus; experiment: as §3; type: functional, organism-based
[12] = Cell growth inhibition of MXT-ER+ breast cancer cells at a dose of 1.4 mg/kg (4.6*10e-6M/kg); type: functional, organism-based; parameters: dose 1.4 mg/kg; conditions: Mus musculus, Cancer cell lines
How it was run: (§4)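 Hormone-dependent MXT mammary carcinoma in BDF₁ mice. Dosing was sc in water as vehicle: 1.4 mg/kg three times a week, and 4.2 mg/kg once per week. Median tumor weight was taken after 6 weeks of therapy and expressed as T/C %. Significance was tested by the Wilcoxon-Mann-Whitney U test.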

[13] = Cell growth inhibition of MXT-ER- breast cancer cells ata dose of 2 mg/kg; type: functional, organism-based; parameters: dose 2 mg/kg; conditions: Mus musculus; Cancer cell lines; how it was run: as §1
[14] = Cell growth inhibition of MXT-ER+ breast cancer cells at a dose of 4.2 mg/kg (1.4*10^-5 M/kg); type: functional, organism-based; parameters: dose 4.2 mg/kg; conditions: Mus musculus, Cancer cell lines; how it was run: as §4
Mus musculus [15] = experiment: Uterotrophic effect in BDF1 mouse ata dose of 2 mg/kg; type: functional, organism-based; parameters: dose 2 mg/kg; conditions: Uterus
How it was run: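 Uterus of BDF1 mice in the MXT ER+ study. Equimolar dosing at 2 × 10⁻⁵ M/kg, sc in olive oil three times a week (Mon/Wed/Fri). Uterine response = [uterus dry weight (mg)/body weight (g)] × 100, determined at the end of the 6-week therapy; U test.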

[16] = Cell growth inhibition of MXT-ER+ breast cancer cells ata dose of 2 mg/kg; type: functional, organism-based; parameters: dose 2 mg/kg; conditions: Mus musculus; Cancer cell lines; how it was run: as §2
Mus musculus [17] = experiment: Median tumor weight MXT ER+ determined at the end of 6 week therapy at a dose of 1.4 mg/kg (4.6*10e-6M/kg); type: functional, organism-based; parameters: dose 1.4 mg/kg; how it was run: as §4
Mus musculus [18] = experiment: Uterotrophic effect in BDF1 mouse at a dose of 1.4 mg/kg (4.6*10e-6M/kg); type: functional, organism-based; parameters: dose 1.4 mg/kg; conditions: Uterus
How it was run: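 BDF1 mice bearing MXT mammary carcinoma. Dosing sc in water three times a week for 6 weeks. Uterine index = [uterus dry weight (mg)/body weight (g)] × 100 (± SD), read at the end of therapy; U test.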

Mus musculus [19] = experiment: Median tumor weight of MXT ER+ determined at the end of 6 week therapy at a dose of 4.2 mg/kg (1.4*10^-5 M/kg); type: functional, organism-based; parameters: dose 4.2 mg/kg
How it was run: (§5)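 BDF1 mice bearing MXT mammary carcinoma. Dosing sc in water once per week over a 6-week therapy. Median tumor weight and uterine index ([uterus dry weight (mg)/body weight (g)] × 100) were read at the end of therapy; U test (Wilcoxon, Mann, Whitney).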

Mus musculus [20] = experiment: Median tumor weight of MXT ER+ determined at the end of 6 week therapy ata dose of 2 mg/kg; type: functional, organism-based; parameters: dose 2 mg/kg
How it was run: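 BDF1 mice with hormone-dependent MXT mammary carcinoma (ER+). Equimolar dosing at 2 × 10⁻⁵ M/kg, given sc in olive oil three times a week (Mon/Wed/Fri) for 6 weeks. Median tumor weight was taken at the end of therapy and compared with controls by the Wilcoxon–Mann–Whitney U test.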

Mus musculus [21] = experiment: Uterotrophic effect in BDF1 mouse at a dose of 4.2 mg/kg (1.4*10^-5 M/kg); type: functional, organism-based; parameters: dose 4.2 mg/kg; conditions: Uterus; how it was run: as §5

Substance | ED50 (MDA-MB-231 [2]) | T/C (MDA-MB-231 [2]) | ED50 (MCF7S [3]) | T/C (MCF7S [3]) | T/C (MDA-MB-231 [5]) | ED50 (MDA-MB-231 [6]) | Effect (Mus musculus [8]) | ED50 (MCF7S [10]) | T/C (MCF7S [10]) | also measured
meso-2-PtCl2(2-6-(CH3)2) | 2700 nM | 34% | 900 nM | 4% | 28% | 2700 nM | 86.6 | 3100 nM | 17% | T/C [1]: 63%; T/C (Mus musculus [4]): 96%; T/C [7]: 9%; Med tumor weight (Mus musculus [9]): 40 mg
CISPLATIN | 240 nM | 26% | 110 nM | 1% | 17% | 320 nM | 95 | 440 nM | 11% | Utreotropic effect (Mus musculus [11]): 96 and 100; T/C [12]: 3%; T/C [13]: 15%; T/C [14]: 44%; T/C (Mus musculus [15]): 114%; T/C [16]: 3%; Med tumor weight (Mus musculus [17]): 15 mg; T/C (Mus musculus [18]): 114%; Med tumor weight (Mus musculus [19]): 222 mg; Med tumor weight (Mus musculus [20]): 15 mg; T/C (Mus musculus [21]): 118%
